Key:
zebrafish HDAC10 = biological target: T1, zebrafish HDAC10 (Danio rerio, UniProt F1QCV2); assay: fixed-point N-acetylputrescine hydrolysis assay; assay type: biochemical
T1 sequence (F1QCV2 1-675): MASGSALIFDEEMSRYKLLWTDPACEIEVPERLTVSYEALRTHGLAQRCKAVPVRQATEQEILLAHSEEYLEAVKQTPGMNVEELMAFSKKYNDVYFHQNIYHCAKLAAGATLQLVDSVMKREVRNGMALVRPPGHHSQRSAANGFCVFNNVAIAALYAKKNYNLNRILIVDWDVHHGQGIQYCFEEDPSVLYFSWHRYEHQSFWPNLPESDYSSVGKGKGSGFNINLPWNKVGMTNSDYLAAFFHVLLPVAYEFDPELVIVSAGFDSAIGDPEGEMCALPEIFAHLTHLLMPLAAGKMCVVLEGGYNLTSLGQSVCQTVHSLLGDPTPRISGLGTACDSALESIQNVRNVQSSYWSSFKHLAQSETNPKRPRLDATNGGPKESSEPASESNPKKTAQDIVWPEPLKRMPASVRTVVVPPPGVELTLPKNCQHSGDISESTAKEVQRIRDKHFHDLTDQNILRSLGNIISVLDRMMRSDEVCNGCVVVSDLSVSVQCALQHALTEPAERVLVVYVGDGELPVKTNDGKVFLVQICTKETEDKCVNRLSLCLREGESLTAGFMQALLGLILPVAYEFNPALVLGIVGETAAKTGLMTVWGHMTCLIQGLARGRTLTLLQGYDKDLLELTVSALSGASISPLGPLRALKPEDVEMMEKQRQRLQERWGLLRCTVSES
Outline: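 N-acetylputrescine 800 μM added; quenched after 45–60 min with sodium bicarbonate plus dansyl chloride, 50 °C 1 h. Dansylated product quantified by LC-MS; IC50 from logistic nonlinear regression.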

[1] = stability in aqueous solution by mass spectrometry; assay type: physicochemical
[2] = ratio of IC50 values against zebrafish HDAC10

Row | SMILES | IC50 (zebrafish HDAC10) [nM] | fold greater inhibitory potency than methylketone 2 or methoxymethylketone 3 (zebrafish HDAC10; [2]) | fold difference in potencies between inhibitors 7 and 6 (zebrafish HDAC10; [2]) [fold] | stability in aqueous solution [1]
1 | NCCCNCCCCCC(=O)C(F)(F)F [compound 1, 7-[(3-aminopropyl)amino]-1,1,1-trifluoroheptan-2-one] | 80 ± 10 | at least 29 fold | – | –
2 | CC(=O)CCCCCNCCCN [compound 2, 7-[(3-aminopropyl)amino]heptan-2-one] | 2300 ± 200 | – | – | –
3 | NCCCNCCCCCB(O)O [compound 4, 5-[(3-aminopropyl)amino]pentylboronic acid] | 400000 ± 70000 | – | – | –
4 | NCCCNCCCCCS [compound 6, 5-[(3-aminopropyl)amino]pentane-1-thiol] | 370 ± 20 | – | – | susceptible to oxidation and begins to forms a disulfide in aqueous solution

Further lines, with some results ahead:

Row | IC50 (zebrafish HDAC10) [nM] | fold greater inhibitory potency than methylketone 2 or methoxymethylketone 3 (zebrafish HDAC10; [2]) | fold difference in potencies between inhibitors 7 and 6 (zebrafish HDAC10; [2]) [fold] | SMILES | stability in aqueous solution [1]
5 | 35000 ± 100 | – | – | COCC(=O)CCCCCNCCCN [compound 3, 7-[(3-aminopropyl)amino]-1-methoxyheptan-2-one] | –
6 | 30 ± 10 | – | 12 | CC(=O)SCCCCCNCCCN [compound 7, S-{5-[(3-aminopropyl)amino]pentyl} thioacetate] | stable in aqueous solution
